Compounds with a hit are over-represented: about 1.9% of the library has one in this group of screens.
HGIII-sPLA2 inh = Inhibits HGIII-sPLA2 liposome hydrolysis, primary screen; 370,000 tested, 0.56% active; inhibition, % at 12.2 µM; QFRET BODIPY PC-A2 liposome hydrolysis, fluorescence; Q9NZ20;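 active = inhibition above mean plus 3 SD of compounds lying within the high and low control bounds, cut at about 19% in these data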;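 also: 0% = median of test compound wells and 100% = no enzyme DMSO wells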
Arr AP2 block = blocks beta-arrestin peptide binding to AP2 adaptin; 340,000 tested, 0.31% active; FITC-arrestin peptide / GST-AP2 beads, flow cytometry; AP2 beta2 appendage carries R879A mutation; AID 504490; inhibition, % at 10 µM;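 active = inhibition above a set limit, near 3 SD of compounds lacking own fluorescence, cut at about 54% in these data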;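 also: plate controls were DMSO wells for no effect and 5 µM unlabelled arrestin peptide for full effect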
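System: GST-AP2 R879A glutathione beads | Also added: FITC-arrestin peptide, 50 nM | Times: 12 min plus 1 h, RT | Signal: Bead flow cytometry, FITC channel | Buffer or medium: PBS with 0.05% Tween 20 and 0.1% BSA | Read-out basis: Percent drop in bead-associated FITC signal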
PLC-gamma1 inh = inhibitors of human phospholipase C gamma1; P19174; purified PLC-gamma1, fluorogenic substrate, fluorescence; inhibition, % at 12.2 µM; 370,000 tested, 0.84% active; AID 720700; in the data active = inhibition above about 9.5%
proCasp3 act = procaspase-3 (human) activation; activation, % at 8.5 µM; AID 463141; 330,000 tested, 0.11% active; recombinant procaspase-3 D3A, Ac-DEVD-pNA absorbance 405 nm; P42574;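 active = activation above the mean of all tested compounds plus 3 SD, cut at about 21% in these data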;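 also: 0% = DMSO alone and 100% = DMSO wells spiked with extra 5 µM PC-3 D3A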
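Assay system: Autoprocessing-dead procaspase-3 D3A mutant enzyme; also added: Ac-DEVD-pNA; doses: one concentration, 8.5 µM nominal, 0.8% DMSO; times: 1 h compound preincubation, 2 h substrate hydrolysis at 25 °C; technique: 405 nm absorbance of p-nitroaniline, reads at 0 and 120 min; measure: % activation between DMSO and enzyme-spiked controls; repeats: single replicate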
PLCb3 inh = inhibitors of human phospholipase C beta3 | Q01970 | Purified PLC-beta3, fluorogenic substrate, fluorescence | inhibition, % at 12.2 µM | 370,000 tested, 0.18% active; in the data active = inhibition above about 11%;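 also: 0% = median of compound wells on plate and 100% = full blocker control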
Target sequence (Q01970 whole entry, looked up): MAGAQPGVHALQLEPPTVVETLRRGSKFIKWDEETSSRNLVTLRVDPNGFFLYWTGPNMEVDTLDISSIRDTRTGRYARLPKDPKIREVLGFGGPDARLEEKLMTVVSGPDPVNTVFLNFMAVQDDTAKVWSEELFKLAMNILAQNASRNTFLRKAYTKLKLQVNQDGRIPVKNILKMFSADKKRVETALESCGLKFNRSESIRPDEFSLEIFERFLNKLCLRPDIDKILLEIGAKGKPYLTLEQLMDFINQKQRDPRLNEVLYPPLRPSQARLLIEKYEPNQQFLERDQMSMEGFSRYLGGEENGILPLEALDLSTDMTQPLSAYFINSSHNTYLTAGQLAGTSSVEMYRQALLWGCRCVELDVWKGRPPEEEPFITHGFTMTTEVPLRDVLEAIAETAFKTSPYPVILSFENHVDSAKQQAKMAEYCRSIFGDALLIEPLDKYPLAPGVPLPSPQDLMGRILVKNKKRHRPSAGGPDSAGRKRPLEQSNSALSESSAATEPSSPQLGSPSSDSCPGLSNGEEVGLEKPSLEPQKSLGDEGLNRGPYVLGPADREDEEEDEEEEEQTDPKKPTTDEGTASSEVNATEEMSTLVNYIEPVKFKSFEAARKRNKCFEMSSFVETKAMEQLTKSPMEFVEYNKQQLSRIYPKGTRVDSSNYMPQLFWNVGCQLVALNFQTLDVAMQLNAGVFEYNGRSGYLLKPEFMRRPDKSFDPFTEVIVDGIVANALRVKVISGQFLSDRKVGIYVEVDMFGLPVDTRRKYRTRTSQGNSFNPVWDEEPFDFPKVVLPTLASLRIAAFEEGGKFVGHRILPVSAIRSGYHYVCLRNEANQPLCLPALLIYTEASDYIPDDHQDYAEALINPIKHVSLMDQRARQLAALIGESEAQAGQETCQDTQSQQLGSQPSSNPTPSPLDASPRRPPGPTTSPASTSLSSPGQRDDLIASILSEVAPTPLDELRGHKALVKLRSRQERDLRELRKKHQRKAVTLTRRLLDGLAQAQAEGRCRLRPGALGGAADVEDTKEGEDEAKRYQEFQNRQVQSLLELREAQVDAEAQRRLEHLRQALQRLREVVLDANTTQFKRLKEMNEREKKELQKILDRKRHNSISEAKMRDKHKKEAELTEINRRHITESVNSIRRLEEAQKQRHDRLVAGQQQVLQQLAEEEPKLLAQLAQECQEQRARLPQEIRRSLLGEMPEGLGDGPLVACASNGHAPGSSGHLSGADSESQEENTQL
procasp7 counter = counter-screen for procaspase-3 activators: activators of human procaspase-7; activation, % at 8.5 µM; recombinant procaspase-7, Ac-DEVD-pNA absorbance 405 nm; D23A/D198A/D206A triple mutant, cannot self-cleave; scale: DMSO 0, 5 µM enzyme 100; P55210; AID 463210; 330,000 tested, 0.093% active;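 active = percent activation above the screen-wide mean plus 3 SD, cut at about 25% in these data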
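buffer or medium = Zinc-free HEPES/NaCl buffer, pH 7.4 | material = Procaspase-7 triple mutant (PC-7 D3A) | input = 2 µM procaspase-7 mutant as dispensed | signal = Epi-absorbance of released pNA at 405 nm, two timepoints | timing = 1 h preincubation, 2 h reaction | replicates = singlicate compound testing | evaluation = % activation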
hGIII sPLA2 conf = human GIII-sPLA2 inhibition, confirmation; shares compounds with HGIII-sPLA2 inh; recombinant hGIII-sPLA2, BODIPY PC-A2 QFRET fluorescence; inhibition, % at 12.2 µM; 2,000 tested, 34% active; AID 743280;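 active = mean inhibition across triplicates above the hit cutoff set in the earlier primary screen, cut at about 19% in these data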;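 also: 0% = enzyme with DMSO and 100% = DMSO wells lacking enzyme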
535nm interf = optically interferes with 535nm fluorescence in sPLA2 counter-screen. shares compounds with HGIII-sPLA2 inh. BODIPY FL product fluorescence interference, QFRET. inhibition, % at 12.2 µM. 2,000 tested, 8.5% active. AID 743282;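 active = average inhibition above the solvent-only control mean plus 3 SD, cut at about 6% in these data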;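 also: 0% = DMSO with substrate plus product and 100% = DMSO with substrate alone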
BODIPY interf DR = counter-screen for HGIII-sPLA2 inhibitors: 535nm fluorescence interference, dose response. BODIPY FL product fluorescence interference, cell-free. 240 tested, under 10 active. shares compounds with HGIII-sPLA2 inh. IC50, µM;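 active = IC50 at or below 10 µM; inactive = IC50 above 10 µM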
An asterisk follows results filed as active; x = not tested or not shown.

SMILES | HGIII-sPLA2 inh | Arr AP2 block | PLC-gamma1 inh | proCasp3 act | PLCb3 inh | procasp7 counter | hGIII sPLA2 conf | 535nm interf | others
COc1ccc(CCNC(=O)CN2C(=O)NC(Cc3c[nH]c4ccccc34)C2=O)cc1 (stereo not given) | -70.7 | -0.2 | -3.5 | 1.9 | -5.9 | 2.8 | x | x
Cc1n[nH]c(=S)c2nn(-c3cccc(Cl)c3)c(C)c12 | 4.3 | x | -0.5 | x | 2.3 | x | x | x
Cc1nc2c(C)cccn2c1/C(O)=C1\C(=O)C(=O)N(CCN(C)C)C1c1ccccc1 (stereo not given) | 19.9* | 15.9 | -1.7 | 4.1 | -8.7 | -4.0 | 5.5 | -0.2
CC(C)(CO)CNc1ccn2nccc2n1 | 21.5* | x | -23.8 | x | -35.3 | x | 0.3 | -1.6
Cn1cc(Cl)c(C(=O)NNC(=S)NCc2ccco2)n1 | 29.7* | -31.1 | -10.1 | -1.1 | -15.0 | -12.5 | 25.0* | 6.3*
CC1CCN(c2ccc(C(=O)O)cc2NS(=O)(=O)c2ccc(Cl)s2)CC1 | -7.9 | x | -3.8 | x | -2.9 | x | x | x
CC1(C(=O)NS(=O)(=O)c2ccc(F)cc2F)CCN1C(=O)Cc1cccc2ccccc12 (stereo not given) | -10.9 | x | -0.9 | x | 1.4 | x | x | x
CC1CCN(C2(O)C(=O)Nc3ccc(Cl)cc32)CC1 (stereo not given) | -1.8 | 4.9 | 0.5 | -2.9 | -4.3 | 14.5 | x | x
CCOC(=O)[C@@H]1[C@H]2COc3ccccc3[C@H]2N2C(=O)N(c3cccc(Cl)c3)C(=O)[C@]12C | -6.3 | 5.4 | 1.9 | 6.1 | 3.0 | 17.4 | x | x
COc1ccc2c(c1)C1NC(=S)NC(C)(O2)C1C(=O)Nc1ccc(Cl)cc1 (stereo not given) | 20.0* | -33.7 | -1.2 | -0.7 | -1.5 | -3.2 | 14.8 | -3.4
Cc1cccc(-n2c(C)c(-c3ccccc3)[nH]c2=S)c1 | 28.8* | -11.5 | 0.7 | -15.9 | -7.4 | -23.1 | 33.1* | 0.4
OCCCc1nc2ccccc2[nH]1 | 2.6 | 7.4 | 3.5 | 4.3 | 4.7 | -1.5 | x | x
Cc1ccc2c(c1)c1c(n2CC(O)CNC2CCCC2)CCCC1 (stereo not given) | 20.1* | -0.4 | 2.5 | -5.8 | -4.7 | 10.6 | 6.4 | -28.7
CCCOc1ccccc1C1NC(=O)NC(C)=C1C(=O)OCCOC (stereo not given) | 20.7* | -6.9 | 5.2 | 2.0 | 4.2 | 12.6 | 1.9 | -1.3
CCOc1ccc(NC(=O)c2ccc3c(c2)S(=O)(=O)N=C2CCCCCN23)cc1 | 19.3* | x | 0.3 | x | -1.7 | x | 0.1 | -3.6
CC(=O)c1c(C)[nH]c(-c2ccccc2)c1C | 28.0* | 4.3 | -2.4 | 7.3 | -4.5 | -6.6 | 11.1 | 1.9
COC(=O)C1=CN(c2ccc(N3CCOCC3)cc2)C(N)=C(C#N)C1c1cccc(OC)c1OC (stereo not given) | 20.1* | x | -5.3 | x | -19.4 | x | -4.9 | -20.5
Cc1c(Cl)c(C(=O)NNC(=S)NCc2ccco2)nn1C | 35.1* | -1.7 | -0.4 | 1.3 | -0.2 | -16.4 | 41.2* | -2.0 | BODIPY interf DR=>122
COc1ccc(NC(=O)N(C)C[C@H]2Oc3c(NC(=O)C4CCCCC4)cccc3C(=O)N([C@H](C)CO)C[C@@H]2C)cc1 | -2.4 | -26.3 | -0.1 | 3.3 | 3.0 | 2.6 | x | x
CC1(C(=O)NS(=O)(=O)Cc2ccccc2C(F)(F)F)CCN1C(=O)Cc1ccsc1 (stereo not given) | -2.0 | x | 2.9 | x | 3.2 | x | x | x
Cc1n[nH]c(=S)n1/N=C/c1ccccc1 | 21.7* | -8.2 | -0.9 | -0.8 | 0.1 | 2.5 | 21.2* | -6.1
CC(NC(=O)CN1CCOCC1)c1ccc(F)cc1 (stereo not given) | 20.6* | -6.1 | -0.8 | 3.6 | -2.6 | 3.9 | -5.1 | -5.0
CNc1cc(CSC)nc(SCc2ccc(Cl)cc2Cl)n1 | -4.6 | -9.8 | 2.4 | 0.4 | -3.1 | 10.5 | x | x

Compound activity deposited in PubChem BioAssay by several laboratories.
